The list is not random: actives were taken first. Their share in the collection is about 1.8%.
LMPTP inh: LMPTP phosphatase inhibitors, primary screen, biochemical, fluorescence intensity, uHTS. actives 0.22% (n = 360,000). Low molecular weight phosphotyrosine protein phosphatase (Homo sapiens), P24666. inhibition, % at 20 µM. recombinant LMPTP-A, OMFP fluorogenic substrate;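 active = compounds that cut the enzyme signal by at least half of the control window in the single-dose screen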;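 note: plate controls were DMSO wells with enzyme plus substrate for no effect and substrate without enzyme for full effect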
Target sequence (P24666 whole entry, looked up): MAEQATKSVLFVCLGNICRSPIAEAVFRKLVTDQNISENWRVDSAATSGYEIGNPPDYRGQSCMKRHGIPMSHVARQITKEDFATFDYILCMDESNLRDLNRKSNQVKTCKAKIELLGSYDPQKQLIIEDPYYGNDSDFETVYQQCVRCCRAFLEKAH
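Buffer or medium: Bis-Tris pH 6.0, DTT, detergent; Assay system: LMPTP-A enzyme; Quantity: 0.625 nM enzyme; Detection: endpoint fluorescence intensity; Times: 50 min dark incubation at room temperature; Controls: substrate-only low control, DMSO enzyme-plus-substrate high control; Doses: single 20 µM dose; Read-out: percent inhibition versus substrate-only and uninhibited controls; Reagent: 400 µM OMFP.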
STEP block: STEP phosphatase inhibitors, primary screen, biochemical, fluorescence intensity, uHTS; inhibition, % at 20 µM; AID 588621, 2011; Tyrosine-protein phosphatase non-receptor type 5 (Homo sapiens), P54829; recombinant STEP, OMFP fluorogenic substrate; actives 0.25% (n = 360,000);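 active = inhibition at 20 µM, scaled per plate between control wells, above about 37%, limit read from the data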;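 note: 0% = DMSO with enzyme and substrate and 100% = substrate only without enzyme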
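medium = Bis-Tris buffer pH 6.0, 2.5 mM DTT, 0.005% Tween 20 | test system = STEP (striatal-enriched tyrosine phosphatase) enzyme, cell-free | measure = normalized % inhibition | compound dosing = 20 µM, 1% DMSO | also added = 25 µM OMFP | schedule = reaction 20 min, ambient temperature | measured by = fluorescence read at 480 nm ex / 540 nm em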
SUMO1 PPI mod: modulators of SUMO1 protein-protein interactions, primary screen, biochemical, uHTS. Small ubiquitin-related modifier 1 (Homo sapiens), P63165. SUMO1 binding to a labelled peptide, TR-FRET, 1 h. inhibition, % at 20 µM. actives 0.33% (n = 360,000). AID 602429, 2012; in the data active = inhibition above about 37%
Target sequence (P63165 whole entry, looked up): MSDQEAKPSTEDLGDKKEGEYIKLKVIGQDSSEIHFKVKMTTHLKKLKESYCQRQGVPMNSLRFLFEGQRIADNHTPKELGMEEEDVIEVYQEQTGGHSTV
Scp1 inh: Scp-1 phosphatase inhibitors, primary screen, biochemical, colorimetric, uHTS. Carboxy-terminal domain RNA polymerase II polypeptide A small phosphatase 1 (Homo …. Recombinant Scp1, phosphopeptide, malachite green phosphate absorbance. inhibition, % at 20 µM. actives 0.88% (n = 340,000). AID 493091, 2011;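 active = inhibition above about 50% at 20 µM, limit read from the data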;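 note: plate controls were DMSO wells with enzyme for no effect and wells lacking enzyme for full effect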
Target sequence (Q9GZU7 76-261 limits assumed): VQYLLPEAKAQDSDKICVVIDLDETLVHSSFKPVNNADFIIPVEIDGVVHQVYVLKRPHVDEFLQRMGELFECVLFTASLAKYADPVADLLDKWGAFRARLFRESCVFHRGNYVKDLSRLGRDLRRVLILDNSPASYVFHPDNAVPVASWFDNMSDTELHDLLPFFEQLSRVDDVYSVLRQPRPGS
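Material – SCP-1 phosphatase catalytic domain, residues 76-261 · Buffer or medium – Acidic Tris acetate buffer with magnesium and detergent · Also added – Phospho 17-mer peptide substrate · Compound – single 20 µM dose, 1% DMSO · Times – 45 min room-temperature reaction, 5 min colour, 30 min stabiliser · Technique – Phosphate-binding colour reagent, absorbance read at 630 nm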
DNMT1 block: human DNMT1 methyltransferase inhibitors, primary screen, biochemical, molecular beacon, fluorescence, HinP1I cleavage, uHTS. inhibition (reported as % activation of signal), % at 10 µM. actives 0.83% (n = 360,000). AID 588458, 2011. DNA (cytosine-5)-methyltransferase 1 (Homo sapiens), P26358; in the data active = inhibition above about 50%
The depositor's hits bear a star; · = not tested or not shown.

SMILES | LMPTP inh | STEP block | SUMO1 PPI mod | Scp1 inh | DNMT1 block
COc1ccc(S(=O)(=O)NCc2cccnc2)cc1NC(=O)c1ccccc1C | 45.5 | 5.9 | 20.8 | 49.8 | 53.5*
COc1ccc(N(CC(=O)NC2CCCC2)C(=O)CCC(=O)Nc2nc(C)cs2)cc1OC | -1.1 | 0.1 | 2.4 | 1.4 | 1.2
CC(OC(=O)c1ccc([N+](=O)[O-])s1)C(=O)NC1CCCCC1C (configuration not stated) | -1.3 | 2.3 | 12.7 | -2.2 | 70.6*
CN(C)c1ccc(/C=C/c2ccc3ccccc3[n+]2C)cc1 | 45.7 | 13.1 | -38.4 | 66.0* | 0.8
CC(C)NC(=O)C1(C)CN(S(C)(=O)=O)CC(=O)N1C1CCN(Cc2ccccc2)CC1 (configuration not stated) | -0.2 | · | -4.9 | · | ·
O=C(CCN1CCN(c2ccccc2)CC1)NNC(=O)c1ccccc1 | -1.4 | -2.9 | 1.8 | · | 0.5
CCOc1ccc(NC(=O)c2ccc(N)cc2)cc1 | -0.6 | -0.9 | -1.0 | -9.1 | -2.4
CC(=O)N(CCCCN1C(=O)c2ccccc2C1=O)c1ccc(C)cc1 | -0.5 | 3.0 | 26.9 | -7.2 | 3.5
COC(=O)[C@]12CCCCC=C1N(Cc1ccccc1)C(=O)[C@H](CC(=O)NCc1ccccc1)C2 | -0.4 | · | 2.9 | · | ·
Cc1c(C(=O)O)[nH]c2c1C(=O)CC(c1ccccc1)C2 (configuration not stated) | 0.4 | -1.4 | -3.1 | -10.4 | 4.9
O=S(=O)(O)c1cc(O)c2ccc(Nc3ccccc3)cc2c1 | 92.5* | 98.7* | 82.6* | 99.5* | 100.0*
OC[C@@H]1CN(CCNc2ccccc2)C[C@H](n2cnc3c(NCc4ccncc4)ncnc32)O1 | -1.5 | 0.5 | -2.7 | · | -2.8
CC(=O)Nc1ccc(CNc2nc(NCc3cccs3)nc3ccsc23)cc1 | 60.6* | 1.4 | 0.0 | · | -8.1
COc1cc(C(CC(=O)N2CCCC2)c2c(OC)cc(OC)c3c(-c4ccccc4)cc(=O)oc23)cc(OC)c1OC (configuration not stated) | 2.9 | 1.6 | -12.6 | 28.9 | 31.2
O=C(O)CN1C(=O)/C(=C\c2cn(-c3ccccc3)nc2-c2ccccc2)SC1=S | 2.4 | 9.0 | -6.1 | 22.2 | -2.9
O=C(COC(=O)c1ccc(F)c(S(=O)(=O)N2CCOCC2)c1)Nc1ccc2[nH]c(=O)[nH]c2c1 | -2.3 | -1.6 | 61.4* | -2.5 | -0.7
O=C(CCN1C(=O)c2cccc([N+](=O)[O-])c2C1=O)NC1CCCCCC1 | -0.9 | 1.1 | -36.4 | -6.8 | -3.6
COC1=CC(=O)C(O)=C(CCCCCCC/C=C/CCCCCCCC2=C(O)C(=O)C=C(OC)C2=O)C1=O | 68.9* | 10.2 | 79.1* | 88.0* | 81.9*
Cc1nc(SCc2nc3c(O)cccc3[nH]2)c2oc3ccccc3c2n1 | 25.4 | -0.5 | 2.1 | -3.0 | -0.4
CCC(CO)N=CC1=C(O)CC(C)(C)CC1=O (configuration not stated) | 0.7 | 1.9 | 0.8 | 3.9 | 4.5
O=S(=O)(/C=C/C=C/S(=O)(=O)c1ccccc1)c1ccccc1 | 0.2 | 0.9 | 40.5* | -0.3 | 14.4
COc1ccc(NC(=O)Nc2cccc3c2O[C@H](CN(C)S(C)(=O)=O)[C@@H](C)CN([C@H](C)CO)C3=O)cc1 | -3.5 | 0.1 | 7.6 | 1.9 | 4.0
NS(=O)(=O)c1cc(C(=O)NC2CCSc3ccccc32)ccc1Cl (configuration not stated) | 71.5* | 99.6* | 120.7* | 94.2* | 84.3*
Cc1cccc(/C=N\NC(=O)c2ccc(Cl)cc2)c1O | 40.9 | 16.1 | -0.3 | 95.1* | 5.7
CCN1CCc2c(sc(NC(=S)NC(=O)c3ccccc3)c2C#N)C1 | 57.8* | -2.9 | -0.5 | 8.7 | -5.3
CCOC(=O)C1CCN(c2nc(N)c3c(N)nc(SCC(=O)O)cc3c2C#N)CC1 | 23.4 | 22.1 | 60.2* | 101.5* | 74.8*
C=CCn1c(SCC(=O)c2ccc(O)c(O)c2)nnc1-c1cccnc1 | 24.1 | 6.9 | 12.8 | 72.5* | 10.8
Cc1cc2c(cc1C)NC1(C(=O)Nc3ccccc31)C1=C(CC(C)(C)CC1=O)N2 (configuration not stated) | -0.3 | -2.2 | 51.0* | -5.9 | -4.5
